From BindingDB's records for doi:10.1016/j.ejmech.2018.08.004 (The University of Queensland, 2018)

Columns and labels:
[1] = biological target: T1, Tartrate-resistant acid phosphatase type 5 (Sus scrofa, UniProt P09889); assay: Competitive inhibition of pig purple acid phosphatase Fe(3)Fe(2) state assessed as enzyme-inhibitor complex using pNPP as substrate by UV/Vis spectrophotometric method
T1 sequence (P09889 whole entry): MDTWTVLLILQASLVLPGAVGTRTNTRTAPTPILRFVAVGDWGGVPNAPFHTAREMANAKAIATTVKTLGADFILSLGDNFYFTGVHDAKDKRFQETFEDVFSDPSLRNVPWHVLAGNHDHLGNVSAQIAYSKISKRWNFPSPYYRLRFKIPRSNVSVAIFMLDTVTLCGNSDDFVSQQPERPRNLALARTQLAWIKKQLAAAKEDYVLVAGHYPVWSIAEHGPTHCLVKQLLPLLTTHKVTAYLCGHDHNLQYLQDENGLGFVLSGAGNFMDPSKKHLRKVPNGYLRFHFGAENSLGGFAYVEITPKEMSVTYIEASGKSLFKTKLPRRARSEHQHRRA
Summary of the method: (§1)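 Pig PAP was from sow uterine fluid and pre-reduced to Fe(III)Fe(II) with 0.77 mM β-mercaptoethanol (10 min, 37 °C); rkbPAP was purified from red kidney beans. Assays ran at 25 °C, pH 4.9 (0.1 M acetate, 25% DMSO) with 12 nM enzyme, pNPP 1–12.5 mM and inhibitor 50–300 μM. p-Nitrophenol was read at 405 nm. Kic and Kiuc came from non-linear fit to the general inhibition equation.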

[2] = biological target: T2, Fe(3+)-Zn(2+) purple acid phosphatase (Phaseolus vulgaris, UniProt P80366); assay: Competitive inhibition of red kidney bean purple acid phosphatase Fe(3)Fe(2) state assessed as enzyme-inhibitor complex using pNPP as substrate by UV/Vis spectrophotometric method; summary of the method: as §1
T2 sequence (P80366 whole entry): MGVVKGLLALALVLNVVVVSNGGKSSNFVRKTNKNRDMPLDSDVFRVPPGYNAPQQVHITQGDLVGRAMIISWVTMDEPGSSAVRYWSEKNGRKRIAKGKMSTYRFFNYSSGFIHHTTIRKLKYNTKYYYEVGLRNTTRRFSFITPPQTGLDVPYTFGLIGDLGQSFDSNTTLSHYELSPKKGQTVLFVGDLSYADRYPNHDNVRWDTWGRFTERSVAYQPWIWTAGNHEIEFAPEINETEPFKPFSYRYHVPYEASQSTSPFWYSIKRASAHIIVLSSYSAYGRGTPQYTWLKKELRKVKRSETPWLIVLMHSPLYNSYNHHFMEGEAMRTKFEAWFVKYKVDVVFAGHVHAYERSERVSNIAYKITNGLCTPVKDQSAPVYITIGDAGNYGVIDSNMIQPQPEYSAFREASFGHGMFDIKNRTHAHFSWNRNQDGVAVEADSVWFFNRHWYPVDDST

Row | Structure (SMILES) | Ki [1] [µM] | Ki [2] [µM]
1 | COc1ccc(-c2nc(C(=O)O)cs2)cc1 | 120 | 400
2 | Cc1ccc(-c2nc(C(=O)O)cs2)cc1 | 42 | 340
3 | O=C(O)c1csc(-c2cccc3ccccc23)n1 | 33 | 185
4 | O=C(O)c1csc(-c2ccccc2Cl)n1 | 630 | 920
5 | O=C(O)c1csc(-c2ccc(Cl)cc2)n1 | 49 | 530
6 | O=C(O)c1csc(-c2ccccc2)n1 | 190 | 
